Data published in ChEMBL document CHEMBL1123840, “Synthesis and evaluation of melphalan-containing N,N-dialkylenkephalin analogues as irreversible antagonists of the delta opioid receptor” (J Med Chem, 1987).
Several values for one entry are separate records, joined by “and”; a condition that tells them apart may be missing. Equal entries are not always repeated. Square brackets hold non-standard residues; d marks the D form. Peptide text beside a SMILES is read from it. * marks the point of attachment. ξ: configuration not given here. Phe(4-N(CH2CH2Cl)2) = N[C@@H](Cc1ccc(N(CCCl)CCCl)cc1)C(=O)O; Tyr(Nα,Nα-allyl2) = C=CCN(CC=C)[C@@H](Cc1ccc(O)cc1)C(=O)*; ξPhe(4-N(CH2CH2Cl)2) = NC(Cc1ccc(N(CCCl)CCCl)cc1)C(=O)O; X1 = O=C(C(Cc1ccc(O)cc1)N(Cc1ccccc1)Cc1ccccc1)*; ξL = CC(C)CC(N)C(=O)O; Aib = CC(C)(N)C(=O)O

What was measured:
[1] = target: Mu-type opioid receptor (Cavia porcellus) (UniProt P97266); assay: Ratio of IC50 of […] (agonist) after 10 min of incubation along with compound (antagonist) and IC50 of agonist in absence of compound for mu opioid receptor at 1 uM in GPI assay (Exp 2); type: functional
Method in brief: (§1)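 Reversible antagonism was measured in electrically stimulated isolated tissue (MVD or GPI) with the antagonist present. Agonists were morphine (μ), ethylketazocine (κ) and DADLE (δ). The value is the agonist IC50 with antagonist divided by the IC50 without it, i.e. the fold rightward shift of the agonist dose-response curve. Mean ± SEM, n = 3 unless otherwise noted.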

Cavia porcellus [2] = species on record: Cavia porcellus; assay: Reversible opioid agonist activity in the electrically stimulated guinea pig ileum(GPI) at 1 uM concentration (Experiment 1)
Cavia porcellus [3] = species on record: Cavia porcellus; assay: Reversible opioid agonist activity in the electrically stimulated guinea pig ileum(GPI) at 1 uM concentration (Experiment 2)
[4] = target: Delta-type opioid receptor (Mus musculus) (UniProt P32300); assay: Ratio of IC50 of DADLE (agonist) after 10 min of incubation along with compound (antagonist) and IC50 of agonist in the absence of compound for delta opioid receptor at 1 uM in MVD assay; type: functional; method in brief: as §1
Mus musculus [5] = species on record: Mus musculus; assay: (§2) Reversible opioid agonist activity in the electrically stimulated mouse vas deferens(MVD) at 1 uM concentration; type: functional
[6] = target: Mu-type opioid receptor (Homo sapiens) (UniProt P35372); assay: Ratio of IC50 of […] (agonist) after 10 min of incubation along with compound (antagonist) and IC50 of agonist in absence of compound for mu opioid receptor at 1 uM in MVD assay; type: functional; settings: Mus musculus; method in brief: as §1
[7] = target: Mu-type opioid receptor (Cavia porcellus) (UniProt P97266); settings: 1 uM
Mus musculus [8] = species on record: Mus musculus; assay: Ratio of IC50 of DADLE (agonist) expossed to the compound for 10 min and then washed 30 times to Ratio of IC50 of morphine (agonist) prior to exposure to compound; type: functional
Method in brief: (§3)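 Irreversible antagonism was measured in isolated tissue. The tissue was exposed to the compound for 10 min (30 min in some cases), then washed 30 times with fresh buffer to remove non-covalently bound ligand. Agonist IC50 was then redetermined. The ratio is this post-wash IC50 over the agonist IC50 in the same tissue before exposure. Mean ± SEM, n = 3 unless otherwise noted.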

Mus musculus [9] = species on record: Mus musculus; assay: Ratio of IC50 of morphine (agonist) expossed to the compound for 10 min and then washed 30 times to Ratio of IC50 of morphine (agonist) prior to exposure to compound; type: functional; method in brief: as §3
[10] = target: Kappa-type opioid receptor (Cavia porcellus) (UniProt P41144); assay: Ratio of IC50 of ethylketazocine (agonist) after 10 min of incubation along with compound (antagonist) and IC50 of agonist in absence of compound for Opioid receptor kappa 1 at 1 uM in GPI assay (Exp 1); type: functional; method in brief: as §1
[11] = target: Kappa-type opioid receptor (Cavia porcellus) (UniProt P41144); assay: Ratio of IC50 of ethylketazocine (agonist) after 10 min of incubation along with compound (antagonist) and IC50 of agonist in absence of compound for Opioid receptor kappa 1 at 1 uM in GPI assay (Exp 2); type: functional; method in brief: as §1
[12] = target: T1, Opioid receptor (Mus musculus) (UniProt P42866+P32300+P33534); assay: Reversible opioid agonist activity in the electrically stimulated mouse vas deferens(MVD) at 10 uM of concentration; type: functional
[13] = target: Delta-type opioid receptor (Mus musculus) (UniProt P32300); assay: Ratio of IC50 of DADLE (agonist) after 10 min of incubation along with compound (antagonist) and IC50 of agonist in the absence of compound for Opioid receptor delta 1 at 1 uM in MVD assay; type: functional; method in brief: as §1
[14] = target: Delta-type opioid receptor (Mus musculus) (UniProt P32300); assay: Ratio of IC50 of DADLE (agonist) after 10 min of incubation along with compound (antagonist) and IC50 of agonist in the absence of compound for Opioid receptor delta 1 at 10 uM in MVD assay; type: functional; method in brief: as §1
[15] = target: Mu-type opioid receptor (Mus musculus) (UniProt P42866); assay: Ratio of IC50 of […] (agonist) after 10 min of incubation along with compound (antagonist) and IC50 of agonist in absence of compound for Opioid receptor mu 1 at 1 uM in MVD assay; type: functional; method in brief: as §1
[16] = target: T1, Opioid receptor (Mus musculus); assay: as §2; type: functional
[17] = target: T2, Opioid receptors; mu/kappa/delta (Homo sapiens) (UniProt P41145+P41143+P35372); assay: (§4) Reversible opioid agonist activity in the electrically stimulated guinea pig ileum(GPI) at 1 uM concentration (Exp 2); type: functional, tissue-based; settings: Cavia porcellus, target entry is the homologue from another species
[18] = target: T2, Opioid receptors; mu/kappa/delta (Homo sapiens); settings: Cavia porcellus; Ileum; 1 uM
[19] = target: Mu-type opioid receptor (Cavia porcellus) (UniProt P97266); settings: 1 uM; remark: listed apart in the source
[20] = target: Mu-type opioid receptor (Cavia porcellus) (UniProt P97266); settings: 1 uM; remark: listed apart in the source
[21] = target: Mu-type opioid receptor (Mus musculus) (UniProt P42866); settings: 10 uM
[22] = target: Kappa-type opioid receptor (Cavia porcellus) (UniProt P41144); assay: Ratio of IC50 of ethylketazocine (agonist) after 10 min of incubation along with compound (antagonist) and IC50 of agonist in absence of compound for kappa opioid receptor at 1 uM in GPI assay (Exp 1); type: functional; method in brief: as §1
Cavia porcellus [23] = species on record: Cavia porcellus; assay: Reversible opioid agonist activity in the electrically stimulated guinea pig ileum(GPI) at 1 uM concentration (Exp 1); type: functional; settings: Cavia porcellus, Ileum
Cavia porcellus [24] = species on record: Cavia porcellus; assay: as §4
[25] = target: Kappa-type opioid receptor (Cavia porcellus) (UniProt P41144); settings: 1 uM
Mus musculus [26] = species on record: Mus musculus; assay: Ratio of IC50 of DADLE (agonist) exposed to the compound for 10 min and then washed 30 times to Ratio of IC50 of morphine (agonist) prior to exposure to compound; type: functional; method in brief: as §3
[27] = target: Mu-type opioid receptor (Cavia porcellus) (UniProt P97266); assay: Ratio of IC50 of […] (agonist) after 10 min of incubation along with compound (antagonist) and IC50 of agonist in absence of compound for Opioid receptor mu 1 at 1 uM in GPI assay (exp 1); type: functional; method in brief: as §1
[28] = target: Mu-type opioid receptor (Cavia porcellus) (UniProt P97266); assay: Ratio of IC50 of […] (agonist) after 10 min of incubation along with compound (antagonist) and IC50 of agonist in absence of compound for Opioid receptor mu 1 at 1 uM in GPI assay (exp 2); type: functional; method in brief: as §1
[29] = target: T2, Opioid receptors; mu/kappa/delta (Homo sapiens); assay: Reversible opioid agonist activity in the electrically stimulated guinea pig ileum(GPI) at 1 uM concentration (exp 1); type: functional, tissue-based; settings: Cavia porcellus, target entry is the homologue from another species
[30] = target: T2, Opioid receptors; mu/kappa/delta (Homo sapiens); assay: Reversible opioid agonist activity in the electrically stimulated guinea pig ileum(GPI) at 1 uM concentration (exp 2); type: functional, tissue-based; settings: Cavia porcellus, target entry is the homologue from another species

Mu-type opioid receptor (Mus musculus), sequence (P42866 whole entry): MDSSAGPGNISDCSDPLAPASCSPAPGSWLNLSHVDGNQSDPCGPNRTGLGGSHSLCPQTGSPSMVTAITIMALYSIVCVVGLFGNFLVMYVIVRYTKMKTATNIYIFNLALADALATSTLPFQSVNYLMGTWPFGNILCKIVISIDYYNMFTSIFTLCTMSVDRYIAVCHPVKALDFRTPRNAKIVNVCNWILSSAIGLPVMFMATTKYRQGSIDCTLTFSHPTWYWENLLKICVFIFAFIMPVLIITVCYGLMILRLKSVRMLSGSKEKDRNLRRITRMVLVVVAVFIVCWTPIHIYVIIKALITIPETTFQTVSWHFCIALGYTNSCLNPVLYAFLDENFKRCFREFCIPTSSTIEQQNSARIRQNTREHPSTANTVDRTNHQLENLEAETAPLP
Mu-type opioid receptor (Cavia porcellus), sequence (P97266 whole entry): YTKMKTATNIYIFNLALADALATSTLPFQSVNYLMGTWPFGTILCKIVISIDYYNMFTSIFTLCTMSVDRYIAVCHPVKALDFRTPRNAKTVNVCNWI
T2 sequence (P35372 whole entry, looked up): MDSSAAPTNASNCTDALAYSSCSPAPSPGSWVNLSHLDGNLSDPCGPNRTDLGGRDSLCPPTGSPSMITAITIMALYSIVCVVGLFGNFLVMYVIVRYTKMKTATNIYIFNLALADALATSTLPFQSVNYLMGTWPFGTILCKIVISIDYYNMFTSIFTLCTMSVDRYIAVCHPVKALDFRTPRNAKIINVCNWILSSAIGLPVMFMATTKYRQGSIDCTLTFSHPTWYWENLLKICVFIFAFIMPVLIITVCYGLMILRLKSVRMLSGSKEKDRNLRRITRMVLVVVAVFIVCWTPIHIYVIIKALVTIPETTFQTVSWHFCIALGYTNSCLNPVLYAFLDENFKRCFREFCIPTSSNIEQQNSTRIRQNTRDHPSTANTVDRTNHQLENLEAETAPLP
T2 sequence (P41143 whole entry, looked up): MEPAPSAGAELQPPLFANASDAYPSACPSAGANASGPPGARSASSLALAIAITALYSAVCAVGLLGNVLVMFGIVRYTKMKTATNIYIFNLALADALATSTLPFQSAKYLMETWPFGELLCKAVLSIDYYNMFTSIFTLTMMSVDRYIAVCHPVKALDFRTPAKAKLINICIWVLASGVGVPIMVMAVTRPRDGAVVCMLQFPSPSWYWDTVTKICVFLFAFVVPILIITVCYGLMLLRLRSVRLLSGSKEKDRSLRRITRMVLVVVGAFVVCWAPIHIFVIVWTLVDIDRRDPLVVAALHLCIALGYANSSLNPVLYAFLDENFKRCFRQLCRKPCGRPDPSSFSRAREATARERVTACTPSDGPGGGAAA
T2 sequence (P41145 whole entry, looked up): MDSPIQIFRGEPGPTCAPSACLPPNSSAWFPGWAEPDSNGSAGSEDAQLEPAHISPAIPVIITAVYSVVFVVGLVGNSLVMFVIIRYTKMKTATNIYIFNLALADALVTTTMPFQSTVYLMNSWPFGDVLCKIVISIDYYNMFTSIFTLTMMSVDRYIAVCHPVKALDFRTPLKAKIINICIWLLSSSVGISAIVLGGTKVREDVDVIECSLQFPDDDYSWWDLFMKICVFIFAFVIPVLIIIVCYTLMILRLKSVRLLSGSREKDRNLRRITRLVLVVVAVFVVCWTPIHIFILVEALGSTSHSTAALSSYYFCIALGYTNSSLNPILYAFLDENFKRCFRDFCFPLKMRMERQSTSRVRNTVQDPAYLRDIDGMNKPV
Kappa-type opioid receptor (Cavia porcellus), sequence (P41144 whole entry): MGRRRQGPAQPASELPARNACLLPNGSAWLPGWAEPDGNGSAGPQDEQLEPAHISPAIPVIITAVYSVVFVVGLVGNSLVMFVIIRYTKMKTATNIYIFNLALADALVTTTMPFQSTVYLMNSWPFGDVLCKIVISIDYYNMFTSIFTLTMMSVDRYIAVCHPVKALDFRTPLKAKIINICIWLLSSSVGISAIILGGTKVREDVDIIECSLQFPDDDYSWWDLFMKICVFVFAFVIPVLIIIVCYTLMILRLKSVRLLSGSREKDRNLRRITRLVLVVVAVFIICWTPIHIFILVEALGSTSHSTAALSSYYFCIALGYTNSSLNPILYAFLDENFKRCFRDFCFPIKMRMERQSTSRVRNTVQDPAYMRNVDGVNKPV
T1 sequence (P32300 whole entry, looked up): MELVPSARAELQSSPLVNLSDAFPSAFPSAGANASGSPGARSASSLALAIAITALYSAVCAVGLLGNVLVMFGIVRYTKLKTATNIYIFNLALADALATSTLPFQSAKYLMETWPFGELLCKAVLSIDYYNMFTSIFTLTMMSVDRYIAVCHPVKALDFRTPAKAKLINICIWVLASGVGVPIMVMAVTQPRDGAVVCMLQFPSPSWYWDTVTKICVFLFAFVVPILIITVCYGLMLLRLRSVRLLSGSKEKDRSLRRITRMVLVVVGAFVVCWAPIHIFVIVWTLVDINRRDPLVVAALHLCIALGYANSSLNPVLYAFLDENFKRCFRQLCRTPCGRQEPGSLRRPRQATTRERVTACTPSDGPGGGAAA
T1 sequence (P33534 whole entry, looked up): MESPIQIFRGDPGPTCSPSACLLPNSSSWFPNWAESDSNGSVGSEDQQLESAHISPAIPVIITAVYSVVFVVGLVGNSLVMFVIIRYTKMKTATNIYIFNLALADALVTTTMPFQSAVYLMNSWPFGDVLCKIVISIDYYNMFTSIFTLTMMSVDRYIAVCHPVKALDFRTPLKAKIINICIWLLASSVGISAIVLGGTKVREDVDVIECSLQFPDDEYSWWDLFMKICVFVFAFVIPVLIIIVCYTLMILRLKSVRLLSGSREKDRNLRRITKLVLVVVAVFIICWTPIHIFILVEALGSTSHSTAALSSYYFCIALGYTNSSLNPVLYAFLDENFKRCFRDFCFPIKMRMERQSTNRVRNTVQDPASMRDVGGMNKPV
T1 sequence (P42866 whole entry, looked up): as the sequence (P42866 whole entry) above
Delta-type opioid receptor (Mus musculus), sequence (P32300 whole entry): as the sequence (P32300 whole entry, looked up) above
Mu-type opioid receptor (Homo sapiens), sequence (P35372 whole entry): as the sequence (P35372 whole entry, looked up) above

| Structure (SMILES) | IC50 ratio [1] | IC50 ratio [4] | inhibition at 1 µM (Mus musculus [5]) [%] | IC50 ratio [6] | IC50 ratio [7] | IC50 ratio (Mus musculus [9]) | IC50 ratio [10] | IC50 ratio [11] | inhibition [12] [%] | IC50 ratio [13] | IC50 ratio [14] | IC50 ratio [15] | inhibition [16] [%] | further results |
| --- | --- | --- | --- | --- | --- | --- | --- | --- | --- | --- | --- | --- | --- | --- |
| C=CCN(CC=C)[C@@H](Cc1ccc(O)cc1)C(=O)NCC(=O)NCC(=O)N[C@@H](Cc1ccc(N(CCCl)CCCl)cc1)C(=O)N[C@@H](CC(C)C)C(=O)O ({Tyr(Nα,Nα-allyl2)}-GG[Phe(4-N(CH2CH2Cl)2)]L-OH) | 1.1 and 1 | 1.2 | 4.2 | 1.1 | 0.6 |  |  |  |  |  |  |  |  | inhibition at 1 µM (Cavia porcellus [2]): 23%; inhibition at 1 µM (Cavia porcellus [3]): 10% |
| CC(C)CC(NC(=O)C(Cc1ccc(N(CCCl)CCCl)cc1)NC(=O)CNC(=O)CNC(=O)C(Cc1ccc(O)cc1)N(Cc1ccccc1)Cc1ccccc1)C(=O)O (stereo not drawn) (X1-GG[ξPhe(4-N(CH2CH2Cl)2)][ξL]-OH) |  |  |  |  |  | 1.2 | 0.4 | 0.4 | 18.3 | 3 | 7.7 | 1 | 16.2 | IC50 ratio (Mus musculus [8]): 2.4; inhibition [17]: 10%; inhibition [18]: 4.8%; IC50 ratio [19]: 0.5; IC50 ratio [20]: 0.7; IC50 ratio [21]: 1.7 |
| C=CCN(CC=C)[C@@H](Cc1ccc(O)cc1)C(=O)NCC(=O)NCC(=O)N[C@@H](Cc1ccccc1)C(=O)N[C@@H](CC(C)C)C(=O)O ({Tyr(Nα,Nα-allyl2)}-GGFL-OH) | 1.1 | 2.7 | 10 | 0.8 | 0.8 |  |  |  |  |  |  |  |  | IC50 ratio [22]: 0.6; inhibition at 1 µM (Cavia porcellus [23]): -6.7%; inhibition at 1 µM (Cavia porcellus [24]): 0%; IC50 ratio [25]: 1.1 |
| C=CCN(CC=C)[C@@H](Cc1ccc(O)cc1)C(=O)NC(C)(C)C(=O)NC(C)(C)C(=O)N[C@@H](Cc1ccc(N(CCCl)CCCl)cc1)C(=O)N[C@@H](CC(C)C)C(=O)O ({Tyr(Nα,Nα-allyl2)}-[Aib][Aib][Phe(4-N(CH2CH2Cl)2)]L-OH) |  |  |  |  |  | 3 | 0.3 | 0.6 | 16.8 | 5 | 19.4 | 2.2 | 20.6 | IC50 ratio (Mus musculus [26]): 2.9; IC50 ratio [27]: 0.6; IC50 ratio [28]: 1; inhibition [29]: 8.1%; inhibition [30]: 14.7% |
